The values below come from ChEMBL document CHEMBL3593182, “Phytochemical Investigation of the Constituents Derived from the Australian Plant Macropidia fuliginosa” (2015).

Active and inactive are the calls of the source. The rule behind the calls is not given here.

For assay [1], the system named is Staphylococcus aureus. As to the kind of experiment: Antimicrobial activity against Staphylococcus aureus ATCC 25923 assessed as zone of inhibition at 2862 uM incubated overnight at 37 degC. To be noted: read-out: IZ. Type of assay: functional. The method, boiled down: (§1)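 Pure isolates screened against a panel of five bacteria and one fungus, each at a single concentration within 1639–5230 μM. A commercial antibiotic and antifungal agent were tested in parallel as references. Growth inhibition was recorded as the zone of inhibition.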

For a further assay, the system named is Streptococcus pyogenes. As to the kind of experiment: Antimicrobial activity against Streptococcus pyogenes 345/1 assessed as zone of inhibition at 2862 uM incubated overnight at 37 degC. It is filed as functional. Particulars: read-out: IZ. The gist of the method:
as §1

The test system of assay [2] is Staphylococcus aureus. Put plainly: Antimicrobial activity against methicillin-resistant Staphylococcus aureus 344/2-32 assessed as zone of inhibition at 2862 uM incubated overnight at 37 degC. Type of assay: functional. To be noted: read-out: IZ.
A further assay deals with Pseudomonas aeruginosa. As to the kind of experiment: Antimicrobial activity against Pseudomonas aeruginosa ATCC 27853 assessed as zone of inhibition at 2862 uM incubated overnight at 37 degC. It is filed as functional. Particulars: read-out: IZ. The gist of the method: as §1
For a further assay, the system named is Escherichia coli. Put plainly: Antimicrobial activity against Escherichia coli ATCC 25922 assessed as zone of inhibition at 2862 uM incubated overnight at 37 degC. Type of assay: functional, organism-based. The method, boiled down: as §1

In the case of `CC1(C)S[C@@H]2[C@H](NC(=O)[C@H](N)c3ccccc3)C(=O)N2[C@H]1C(=O)O` [AMPICILLIN], the zone of inhibition at 2862 µM turned out to be 15 mm with Staphylococcus aureus [1], 20 mm in the assay on Streptococcus pyogenes, 3 mm in the assay on Staphylococcus aureus [2] and 2 mm in the assay on Pseudomonas aeruginosa. The “inhibition zone (IZ)” value in the assay with Escherichia coli was “inactive”.
